STAT1 activator – STAT1 signaling activators, primary screen, cell-based, HTS, luciferase reporter; AID 932, 2007; NIH 3T3 STAT1-luciferase reporter, IFN-gamma, luminescence; 100% = IFN-gamma alone, no compound; activation (% of control), % at 5.5 µM; 2.6% of 200,000 active;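 active means activation above the screen-wide mean activation plus 3 SD, cut at about 130% in these data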;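 further: raw ratio to IFN-gamma control signal so 100% means no change and 0% no light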
APP 5'UTR act – activators of APP 5'UTR luciferase reporter, primary screen, SH-SY5Y cells; SH-SY5Y APP 5'UTR luciferase reporter, luminescence; zero percent = DMSO vehicle wells; activation, % at 2 µM; 1% of 190,000 active;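 active means activation above a set limit, based on mean plus 3 SD of controls, cut at about 140% in these data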
NF-kB neuron act – activators of NF-kB expression in neurons, primary screen, cell-based, HTS | AID 1239, 2008 | human neuronal cells, NF-kB reporter expression; hits give high values | fold change at 12.5 µM | 1.6% of 190,000 active; in the data active means fold change above about 3.3
FLuc inhib CS – firefly luciferase enzyme inhibitors, primary screen, artefact control for luciferase-based inhibitor screens, biochemical, luminescence, ATPLite | Luciferin 4-monooxygenase (Photinus pyralis), P08659 | inhibition, % at 10 µM | 1.5% of 200,000 active | 10 min | AID 1006, 2008;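 active means inhibition above about 50% when tested at 10 µM, limit read from the data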
Target sequence (P08659 whole entry, looked up): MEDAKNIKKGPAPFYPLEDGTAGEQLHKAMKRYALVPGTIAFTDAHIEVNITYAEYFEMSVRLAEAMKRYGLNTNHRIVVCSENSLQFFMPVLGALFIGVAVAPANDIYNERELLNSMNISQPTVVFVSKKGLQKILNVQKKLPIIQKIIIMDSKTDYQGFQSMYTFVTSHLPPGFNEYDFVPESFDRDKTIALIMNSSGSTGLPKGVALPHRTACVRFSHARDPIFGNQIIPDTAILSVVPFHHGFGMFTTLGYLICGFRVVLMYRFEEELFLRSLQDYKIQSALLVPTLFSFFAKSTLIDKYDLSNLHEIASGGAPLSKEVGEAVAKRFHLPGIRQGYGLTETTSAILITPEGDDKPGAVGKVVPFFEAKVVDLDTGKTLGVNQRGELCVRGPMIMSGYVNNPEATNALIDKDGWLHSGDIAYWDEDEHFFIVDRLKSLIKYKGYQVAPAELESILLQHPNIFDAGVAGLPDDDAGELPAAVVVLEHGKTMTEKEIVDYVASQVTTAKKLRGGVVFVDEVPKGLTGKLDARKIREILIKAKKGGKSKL
FLuc stim CS – FLuc activators, initial screening, artefact control for FLuc-dependent activation tests, biochemical, ATPlite luminescence; ATPlite luciferase biochemical, 10 min; 0 = ATP-free wells, 1 = DMSO control; activation factor at 10 µM; 200,000 tested, under 10 active;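 active means luciferase activation factor, scaled between plate controls, of at least 2 with compound at 10 µM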
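System: cell-free luciferase reagent; medium: PBS as buffer for the ATP substrate; doses: test compounds dosed from 2 mM stocks in 100% DMSO; incubation: 10 min, room temperature; measured by: luminescence from luciferase reaction; read-out: luciferase activation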
Numbers without * were called inactive. Hits are enriched below; roughly 4.3% of the tested compounds scored in any of these assays.

Results for CCc1ccc(NC(=O)Nc2cccc(OC)c2)cc1 ?
STAT1 activator: 146*; APP 5'UTR act: 161*; NF-kB neuron act: 2.5; FLuc inhib CS: 52*; FLuc stim CS: 0.5

How did O=C(O/N=C1\CCCc2ccccc21)c1cccs1 do in these assays?
STAT1 activator: 97; APP 5'UTR act: 5; NF-kB neuron act: 1.2; FLuc inhib CS: 91*; FLuc stim CS: 0.1

How did COc1ccc2c(c1)CC/C2=N\NC(=O)c1ccccc1 do in these assays?
STAT1 activator: 130*; APP 5'UTR act: 42; NF-kB neuron act: 1.5; FLuc inhib CS: 27; FLuc stim CS: 0.7

Results for Cc1cc(=O)n2[nH]c(-c3ccc(C(C)(C)C)cc3)cc2n1 ?
STAT1 activator: 106; APP 5'UTR act: 16; NF-kB neuron act: 5.1*; FLuc inhib CS: 40; FLuc stim CS: 0.6

What do the screens show for `Cc1cc(C(=O)COC(=O)c2ccc(O)cc2)c(C)n1-c1ccccc1F`?
STAT1 activator: 126; APP 5'UTR act: 185*; NF-kB neuron act: 1.3; FLuc inhib CS: 42; FLuc stim CS: 0.6

Results for COC(=O)Cc1ccc(NC(=S)N2CCCC(C)C2)cc1 (stereo not drawn) ?
STAT1 activator: 104; APP 5'UTR act: 30; NF-kB neuron act: 1.5; FLuc inhib CS: 89*; FLuc stim CS: 0.1

What do the screens show for `COc1ccc(C(=O)Nn2c(SCC(=O)NCc3ccco3)nc3ccccc3c2=O)cc1`?
STAT1 activator: 93; APP 5'UTR act: 77; NF-kB neuron act: 0.85; FLuc inhib CS: 54*; FLuc stim CS: 0.5

Results for O=C(CNC(=O)c1ccc([N+](=O)[O-])cc1)c1ccccc1 ?
STAT1 activator: 134*; APP 5'UTR act: 76; NF-kB neuron act: 1.7; FLuc inhib CS: 8; FLuc stim CS: 0.9

What do the screens show for `C/C(N)=C(/C#N)C(=O)COC(=O)c1cc(-c2ccc(Br)cc2)nc2ccccc12`?
STAT1 activator: 98; APP 5'UTR act: -7; NF-kB neuron act: 3.6*; FLuc inhib CS: 6; FLuc stim CS: 0.9

How did Cn1c(N2C(=O)CC(Cc3ccccc3)C2=O)nc2ccccc21 (stereo not drawn) do in these assays?
STAT1 activator: 101; APP 5'UTR act: -7; NF-kB neuron act: 1.1; FLuc inhib CS: -6; FLuc stim CS: 1.1

How did Cc1cc(NC(=O)c2cccs2)n(-c2ccccc2)n1 do in these assays?
STAT1 activator: 104; APP 5'UTR act: -2; NF-kB neuron act: 1.1; FLuc inhib CS: -8; FLuc stim CS: 1.1

Results for Cc1[nH]c2ccccc2c1/C=N/NC(=O)Nc1ccccc1 ?
STAT1 activator: 131*; APP 5'UTR act: 49; NF-kB neuron act: 1.1; FLuc inhib CS: 0; FLuc stim CS: 1

What do the screens show for `O=C(NNC(=O)c1cccc(O)c1)Nc1ccc([N+](=O)[O-])cc1`?
STAT1 activator: 95; APP 5'UTR act: 12; NF-kB neuron act: 0.96; FLuc inhib CS: -3; FLuc stim CS: 1

How did O=C(Nc1ccc2nc(-c3cccs3)[nH]c2c1)c1ccco1 do in these assays?
STAT1 activator: 105; APP 5'UTR act: 44; NF-kB neuron act: 0.84; FLuc inhib CS: 62*; FLuc stim CS: 0.4

What do the screens show for `O=C(COC(=O)c1cccnc1Cl)c1ccc(OC(F)F)cc1`?
STAT1 activator: 99; APP 5'UTR act: 6; NF-kB neuron act: 1.4; FLuc inhib CS: 54*; FLuc stim CS: 0.5

Results for Cc1ccc(-c2cn3c(n2)SCC3)cc1 ?
STAT1 activator: 141*; APP 5'UTR act: 107; NF-kB neuron act: 4.1*; FLuc inhib CS: 45; FLuc stim CS: 0.5

How did O=S(=O)(c1cccc2cccc(Cl)c12)N1CCCC1 do in these assays?
STAT1 activator: 108; APP 5'UTR act: -23; NF-kB neuron act: 0.98; FLuc inhib CS: -3; FLuc stim CS: 1

How did O=c1c2ccccc2c(/C=N/c2n[nH]c(CCCO)n2)c(O)n1-c1ccccc1Cl do in these assays?
STAT1 activator: 95; APP 5'UTR act: 9; NF-kB neuron act: 0.58; FLuc inhib CS: 30; FLuc stim CS: 0.7

What do the screens show for `C=CCN=C1SC(C)(C)C(=O)N1S(=O)(=O)c1ccc(C)cc1`?
STAT1 activator: 88; APP 5'UTR act: 2; NF-kB neuron act: 1.4; FLuc inhib CS: -5; FLuc stim CS: 1

How did Cc1cc(C)c(S(=O)(=O)c2ccccc2)c(N2CCOCC2)n1 do in these assays?
STAT1 activator: 97; APP 5'UTR act: -6; NF-kB neuron act: 1.4; FLuc inhib CS: -2; FLuc stim CS: 1

What do the screens show for `N=C(c1ccc([N+](=O)[O-])cc1)N1CCCCC1`?
STAT1 activator: 109; APP 5'UTR act: 6; NF-kB neuron act: 1; FLuc inhib CS: -5; FLuc stim CS: 1.1

How did O=C(NC1CCCCCCC1)c1cc(F)c(F)cc1Cl do in these assays?
STAT1 activator: 130*; APP 5'UTR act: 32; NF-kB neuron act: 1.6; FLuc inhib CS: 3; FLuc stim CS: 1

How did Cc1cc(NC(=O)c2cnc3ccccn3c2=O)no1 do in these assays?
STAT1 activator: 122; APP 5'UTR act: 11

What do the screens show for `CCCCNC(=O)Nc1nc2ccc(CC)cc2s1`?
STAT1 activator: 144*; APP 5'UTR act: 85; NF-kB neuron act: 1.9; FLuc inhib CS: 3; FLuc stim CS: 1

What do the screens show for `COCCNC(=O)c1cc(-c2cccs2)on1`?
STAT1 activator: 135*; APP 5'UTR act: 27; NF-kB neuron act: 6.4*; FLuc inhib CS: 6; FLuc stim CS: 0.9

Results for COc1ccc(C(=O)/C=C/c2cn(CC(O)CN3CCOCC3)c3ccccc23)cc1 (stereo not drawn) ?
STAT1 activator: 117; APP 5'UTR act: 5; NF-kB neuron act: 0.73; FLuc inhib CS: 2; FLuc stim CS: 1

How did CCOC(=O)Nc1nc2ccccc2s1 do in these assays?
STAT1 activator: 127; APP 5'UTR act: 56; NF-kB neuron act: 3.5*; FLuc inhib CS: 15; FLuc stim CS: 0.8

Results for COc1cccc2sc(NNC(=O)COc3ccccc3)nc12 ?
STAT1 activator: 102; APP 5'UTR act: 12; NF-kB neuron act: 1.1; FLuc inhib CS: -3; FLuc stim CS: 1

How did CN(C(=O)COc1ccc(Cl)cc1)c1nnc(C23CC4CC(CC(C4)C2)C3)s1 do in these assays?
STAT1 activator: 103; APP 5'UTR act: 4; NF-kB neuron act: 1.2; FLuc inhib CS: -5; FLuc stim CS: 1.1

What do the screens show for `c1ccc(SCc2nc(-c3ccccn3)no2)cc1`?
STAT1 activator: 126; APP 5'UTR act: 80; NF-kB neuron act: 2.1; FLuc inhib CS: 11; FLuc stim CS: 0.9

How did Cc1cccnc1NCc1ccc(O)c2ncccc12 do in these assays?
STAT1 activator: 96; APP 5'UTR act: -6; NF-kB neuron act: 8.6*; FLuc inhib CS: -5; FLuc stim CS: 1.1

Screens (PubChem)
